# Columns and labels:
# [1] = molecular target: Mitogen-activated protein kinase 14 (Homo sapiens) (UniProt Q16539); assay: Inhibition of p38alpha MAP kinase at 10 uM; set-up: scale not given: the % may be the effect or the level left
# Procedure, shortened: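 Radiometric coupled assay. [γ-³²P]ATP and MAPKAP kinase-2 substrate then added, 10 min at 30 °C. Mixture spotted onto P81 phosphocellulose paper, washed with 0.75% phosphoric acid, bound radioactivity counted by liquid scintillation.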
# [2] = molecular target: T1, TGF-beta receptor type-1 (Homo sapiens) (UniProt P36897); assay: Inhibition of human ALK5 activity in human HaCaT cells assessed as ARE-luciferase reporter activity; format: cell-based; settings: in the assay text read “p3TP-luciferase” for “ARE-luciferase”
# T1 sequence (whole entry): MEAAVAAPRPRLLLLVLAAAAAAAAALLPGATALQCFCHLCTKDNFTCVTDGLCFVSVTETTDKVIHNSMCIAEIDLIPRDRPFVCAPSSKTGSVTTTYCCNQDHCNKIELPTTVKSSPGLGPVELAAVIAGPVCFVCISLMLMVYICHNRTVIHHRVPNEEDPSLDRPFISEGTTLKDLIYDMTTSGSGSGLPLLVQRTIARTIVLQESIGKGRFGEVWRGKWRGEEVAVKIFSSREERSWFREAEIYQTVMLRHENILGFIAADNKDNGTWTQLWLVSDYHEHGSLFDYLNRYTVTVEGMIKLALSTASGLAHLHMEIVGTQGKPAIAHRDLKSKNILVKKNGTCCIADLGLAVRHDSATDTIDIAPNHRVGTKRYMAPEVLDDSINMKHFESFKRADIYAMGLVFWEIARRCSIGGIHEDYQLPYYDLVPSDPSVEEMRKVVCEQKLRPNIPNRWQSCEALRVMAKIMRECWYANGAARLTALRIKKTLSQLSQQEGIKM
# Procedure, shortened: (§1)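 HaCaT cells seeded at 5 × 10⁴ per well; next day (about 90% confluent) transiently co-transfected with p3TP-Luc or ARE-Luc reporter plus β-galactosidase by lipofection. Inhibitors added 24 h post-transfection, 2 h before stimulation with 5 ng/mL TGF-β for 18–24 h. Luminescence of lysates read. Mean ± SD of three independent experiments run in triplicate, relative to DMSO vehicle control.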
# [3] = molecular target: T1, TGF-beta receptor type-1 (Homo sapiens); assay: Inhibition of human ALK5 activity in human HaCaT cells assessed as p3TP-luciferase reporter activity; format: cell-based; procedure, shortened: as §1
# Mitogen-activated protein kinase 14 (Homo sapiens), sequence (Q16539 whole entry): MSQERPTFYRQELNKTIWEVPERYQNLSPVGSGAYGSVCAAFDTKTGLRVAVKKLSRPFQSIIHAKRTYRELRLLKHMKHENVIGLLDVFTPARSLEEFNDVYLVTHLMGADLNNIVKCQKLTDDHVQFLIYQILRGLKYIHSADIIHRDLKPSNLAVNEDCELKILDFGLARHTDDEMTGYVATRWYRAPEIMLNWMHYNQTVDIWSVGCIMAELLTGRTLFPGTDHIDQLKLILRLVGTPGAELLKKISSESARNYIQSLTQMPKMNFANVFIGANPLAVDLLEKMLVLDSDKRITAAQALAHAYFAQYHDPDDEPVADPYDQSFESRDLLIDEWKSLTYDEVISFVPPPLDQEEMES
Activity [1] [%],Activity [2],Activity [3],SMILES
92,Dose-dependent effect,Dose-dependent effect,CCc1cccc(-c2[nH]c(Cc3ccc(S(N)(=O)=O)cc3)nc2-c2ccc3nccnc3c2)n1
95,,,NS(=O)(=O)c1ccc(Cc2nc(-c3ccc4nccnc4c3)c(-c3ccccn3)[nH]2)cc1
96,,,CCc1cccc(-c2[nH]c(CCc3ccc(S(N)(=O)=O)cc3)nc2-c2ccc3nccnc3c2)n1
98,,,CC(C)c1cccc(-c2[nH]c(Cc3ccc(S(N)(=O)=O)cc3)nc2-c2ccc3nccnc3c2)n1
91,,,Cc1cccc(-c2[nH]c(CCc3ccc(S(N)(=O)=O)cc3)nc2-c2ccc3nccnc3c2)n1
89,Dose-dependent effect,Dose-dependent effect,Cc1cccc(-c2[nH]c(Cc3ccc(S(N)(=O)=O)cc3)nc2-c2ccc3nccnc3c2)n1
104,,,CCCCc1cccc(-c2[nH]c(Cc3ccc(S(N)(=O)=O)cc3)nc2-c2ccc3nccnc3c2)n1
105,,,CCCc1cccc(-c2[nH]c(Cc3ccc(S(N)(=O)=O)cc3)nc2-c2ccc3nccnc3c2)n1

# The next lines start with the compound.
SMILES,Activity [1] [%],Activity [2],Activity [3]
CCCc1cccc(-c2[nH]c(CCc3ccc(S(N)(=O)=O)cc3)nc2-c2ccc3nccnc3c2)n1,103,,
CC(C)c1cccc(-c2[nH]c(CCc3ccc(S(N)(=O)=O)cc3)nc2-c2ccc3nccnc3c2)n1,105,,
NC(=O)c1ccc(-c2nc(-c3ccccn3)c(-c3ccc4c(c3)OCO4)[nH]2)cc1,49,,
NS(=O)(=O)c1ccc(CCc2nc(-c3ccc4nccnc4c3)c(-c3ccccn3)[nH]2)cc1,97,,
CCCCc1cccc(-c2[nH]c(CCc3ccc(S(N)(=O)=O)cc3)nc2-c2ccc3nccnc3c2)n1,97,,
